Test results taken from ChEMBL document CHEMBL1145217, “Discovery of novel tetrahydroisoquinoline derivatives as potent and selective factor Xa inhibitors” (Bioorg Med Chem Lett, 2005).

Assays:
[1] = Number of mouse death after 10 mg/kg compound intra venous administration; n=3; format: ADME, organism-based; parameters: dose 10 mg/kg; details: in vivo, iv
Method in brief: (§1)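 Result recorded as the number of deaths over the number of animals tested.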

[2] = Inhibitory concentration against thrombin (FIIa); n=2
[3] = target: Plasminogen (Homo sapiens, UniProt P00747); experiment: Mean inhibitory concentration against plasmin; n=3
Method in brief: (§2)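 Ki against each protease (factor Xa, thrombin, plasmin, trypsin), obtained from Dixon plots built at two substrate concentrations; mean of n = 3.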

[4] = Mean inhibitory concentration against trypsin; n=3; method in brief: as §2
[5] = Mean inhibitory concentration against thrombin; n=3; method in brief: as §2
[6] = Inhibitory concentration against coagulation factor X; n=2
[7] = Number of mouse death after 10 mg/kg compound intravenous administration; n=3; format: ADME, organism-based; parameters: dose 10 mg/kg, route intravenous; details: in vivo; method in brief: as §1
[8] = target: Coagulation factor X (Homo sapiens) (UniProt P00742); details: Plasma, at 10 mg/kg
[9] = Maximum concentration in monkey plasma after 10 mg/kg oral administration at 120 min; format: ADME, organism-based; parameters: dose 10 mg/kg, route oral; details: cercopithecidae
[10] = Mean inhibitory concentration against coagulation factor X; n=3; method in brief: as §2
[11] = Number of mouse death after 10 mg/kg compound intravenous administration; NT= not tested; format: ADME, organism-based; parameters: dose 10 mg/kg, route intravenous; details: in vivo; method in brief: as §1

Sequence of Plasminogen (P00747 97-580 limits assumed): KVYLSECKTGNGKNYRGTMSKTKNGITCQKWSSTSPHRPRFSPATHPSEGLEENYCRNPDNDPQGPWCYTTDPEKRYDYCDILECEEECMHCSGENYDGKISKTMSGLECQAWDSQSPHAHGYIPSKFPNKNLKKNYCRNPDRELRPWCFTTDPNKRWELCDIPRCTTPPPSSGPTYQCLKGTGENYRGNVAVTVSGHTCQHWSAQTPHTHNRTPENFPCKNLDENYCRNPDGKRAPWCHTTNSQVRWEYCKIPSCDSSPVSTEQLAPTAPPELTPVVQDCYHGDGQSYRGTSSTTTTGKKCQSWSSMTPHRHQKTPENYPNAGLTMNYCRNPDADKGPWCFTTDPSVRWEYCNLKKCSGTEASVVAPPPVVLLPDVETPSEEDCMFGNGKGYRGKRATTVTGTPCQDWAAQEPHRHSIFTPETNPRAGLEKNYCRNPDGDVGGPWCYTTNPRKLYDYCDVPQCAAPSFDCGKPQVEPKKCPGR
Sequence of Plasminogen (P00747 581-810 limits assumed): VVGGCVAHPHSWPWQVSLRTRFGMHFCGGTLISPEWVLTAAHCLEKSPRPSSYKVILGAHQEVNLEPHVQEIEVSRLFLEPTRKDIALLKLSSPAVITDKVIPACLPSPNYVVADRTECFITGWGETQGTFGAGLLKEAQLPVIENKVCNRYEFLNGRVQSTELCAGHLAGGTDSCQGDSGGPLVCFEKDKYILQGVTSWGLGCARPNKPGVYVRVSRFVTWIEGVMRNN
Sequence of Coagulation factor X (Homo sapiens) (P00742 41-179 limits assumed): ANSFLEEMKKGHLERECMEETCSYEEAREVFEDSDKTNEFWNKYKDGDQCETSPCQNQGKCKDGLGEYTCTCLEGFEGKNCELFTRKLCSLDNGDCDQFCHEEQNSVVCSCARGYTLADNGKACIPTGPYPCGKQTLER
Sequence of Coagulation factor X (Homo sapiens) (P00742 235-488 limits assumed): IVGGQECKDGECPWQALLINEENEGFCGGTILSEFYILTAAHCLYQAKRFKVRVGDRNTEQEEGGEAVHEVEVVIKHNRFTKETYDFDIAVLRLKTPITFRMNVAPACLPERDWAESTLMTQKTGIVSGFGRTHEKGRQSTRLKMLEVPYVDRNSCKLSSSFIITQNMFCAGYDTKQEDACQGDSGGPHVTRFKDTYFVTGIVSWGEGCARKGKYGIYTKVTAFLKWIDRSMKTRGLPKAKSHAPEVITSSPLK

Structure (SMILES)	IC50 [2] [nM]	IC50 [6] [nM]	Mortality [7]	also measured
Cl.Cl.N=C(N)N1CCc2ccc(OCC3(C(=O)O)CCN(c4ccncc4)CC3)cc2C1	> 10000	–	–	Mortality [1]: 0
CC(=N)N1CCC(Oc2ccc(C(Cc3ccc4cc[n+](C(=N)N)cc4c3)C(=O)O)cc2)C1 (stereo not drawn)	–	–	–	Ki [3]: 23000 nM; Ki [4]: 620 nM; Ki [5]: > 100000 nM
Cl.Cl.N=C(N)N1CCc2ccc(OCC3(C(=O)O)CCN(c4ccncn4)CC3)cc2C1	> 10000	100	–	Mortality [1]: 0
CCOC(=O)C1(COc2ccc3c(c2)CN(C(=N)N)CC3)CCN(c2ccncc2)CC1.Cl.Cl	> 10000	80	–	Mortality [1]: 3
Cl.Cl.N=C(N)N1CCc2ccc(OCC3CCN(c4ccncc4)CC3)cc2C1	> 10000	60	3	–
N=C(N)N1CCc2ccc(OCC3(C(=O)O)CCN(c4ccncc4)CC3)cc2C1	–	–	–	inhibition [8]: 41%
N=C(N)N1CCc2ccc(OCC3CCNCC3)cc2C1	> 10000	3000	–	–
Cc1cc(N2CCC(COc3ccc4c(c3)CN(C(=N)N)CC4)(C(=O)O)CC2)ccn1.Cl.Cl	> 10000	200	–	Mortality [1]: 0
CC(=N)N1CCC(COc2ccc3c(c2)CN(C(=N)N)CC3)CC1.Cl.Cl	> 10000	500	3	–
Cl.Cl.N=C(N)N1CCc2ccc(OCC3CCN(c4ccncc4CCC(=O)O)CC3)cc2C1	> 10000	200	–	Mortality [1]: 0
COC(=O)c1cnccc1N1CCC(COc2ccc3c(c2)CN(C(=N)N)CC3)CC1.Cl.Cl	> 10000	200	3	–
CCOC(=O)CCc1cnccc1N1CCC(COc2ccc3c(c2)CN(C(=N)N)CC3)CC1.Cl.Cl	> 10000	200	3	–
N=C(N)N1CCc2ccc(OCC3(C(=O)O)CCN(c4ccncc4)CC3)cc2C1.O=S(O)O	–	–	–	Cmax [9]: 391 ng/mL; Ki [3]: 78200 nM; Ki [4]: 13600 nM; Ki [5]: > 100000 nM; Ki [10]: 19 nM
Cl.Cl.N=C(N)N1CCc2ccc(OCC3CCN(c4ccncc4C(=O)O)CC3)cc2C1	> 10000	2000	0	–
Cl.Cl.N=C(N)N1CCc2ccc(OCC3CCN(c4ccnc5ccccc45)CC3)cc2C1	> 10000	400	3	–
N=C(N)N1CCc2ccc(OCC3CCN(Cc4ccccn4)CC3)cc2C1	> 10000	1000	–	–
Cl.Cl.Cl.N=C(N)N1CCc2ccc(OCC3CCN(Cc4ccncc4)CC3)cc2C1	> 10000	800	–	Mortality [11]: 3
